The text below walks through data of publication PMC10321171 (Virulence, 2023).

≈ marks a conversion by molar mass, not a printed value.

Assay [1] deals with C. albicans. As to the kind of experiment: Determination of MIC by broth microdilution. The conditions noted are these: Candida albicans, read-out: MICs, strain YEM30, wild-type strain. The format is cell-based.
In assay [2] the test system is C. albicans YEM30. Briefly: Drug resistance development test. The assay is classed as cell-based, Candida albicans.
Assay [3] relates to C. albicans YEM30. As to the kind of experiment: G. mellonella-C. albicans infection model. The assay is classed as in vivo, Galleria mellonella. The conditions noted are these: 2 μg/larva, 2 h after infection. An outline of the steps:
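Larvae were infected with 10 μL YEM30 (2 × 10^5 CFU/mL) into the last right foreleg. After 2 h they were injected with 10 μL of test compound (2 μg/larva), fluconazole (2 μg/larva) or PBS, then kept at 37°C in the dark. Death was no response to slight contact; survival was scored daily for 5 days (log-rank test). For fungal burden (40 larvae/group), six larvae/day were homogenized in PBS, serially diluted and plated on YPD.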

Assay [4] deals with C. albicans. To be noted: subinhibitory concentrations; cited from earlier work.

Take `OC(Cn1cncn1)(Cn1cncn1)c1ccc(F)cc1F` [FLC, Fluconazole]: the MIC was 1 µg/mL (≈ 3.27 µM) with C. albicans [1] and 8 µg/mL (≈ 26.1 µM) with C. albicans YEM30 [2] (Candida albicans, YEM30, read-out: MIC value after consecutive treatment). In addition, the drug resistance development result with C. albicans YEM30 [2] (YEM30, consecutive treatment with 1/2 MIC, up to 40 days) is “developed drug resistance after being treated with 1/2 MIC of FLC for 5 days”. Also, the “fungal burden vs control group” value in the assay with C. albicans YEM30 [3] is reported as “greatly reduced the fungal burden”. The “survival rate of infected larvae” value in the assay with C. albicans YEM30 [3] (5 days) came out at 73%.

As for `C/C=C/CCCC/C=C/CCCCC(=O)O[C@@H]1[C@@H](O)[C@@]2(CCC(C)C(O)C(C)C/C=C/c3ccccc3)O[C@H](C(=O)O)[C@@](O)(C(=O)O)[C@]1(C(=O)O)O2` (stereo partly drawn) [zaragozic acid B], the “farnesol levels compared to untreated cells” value in the assay on C. albicans [4] is 8–10 folds.
